Experimental data reported in ChEMBL document CHEMBL1781898, “Orally active achiral N-hydroxyformamide inhibitors of ADAM-TS4 (aggrecanase-1) and ADAM-TS5 (aggrecanase-2) for the treatment of osteoarthritis” (Bioorg Med Chem Lett, 2011).

How the values were obtained:
[1] = molecular target: T1, A disintegrin and metalloproteinase with thrombospondin motifs 4 (Homo sapiens, UniProt O75173); test: Inhibition of ADAMTS-4 assessed as substrate cleavage after 16 hrs by fluorescence assay
T1 sequence (O75173 whole entry): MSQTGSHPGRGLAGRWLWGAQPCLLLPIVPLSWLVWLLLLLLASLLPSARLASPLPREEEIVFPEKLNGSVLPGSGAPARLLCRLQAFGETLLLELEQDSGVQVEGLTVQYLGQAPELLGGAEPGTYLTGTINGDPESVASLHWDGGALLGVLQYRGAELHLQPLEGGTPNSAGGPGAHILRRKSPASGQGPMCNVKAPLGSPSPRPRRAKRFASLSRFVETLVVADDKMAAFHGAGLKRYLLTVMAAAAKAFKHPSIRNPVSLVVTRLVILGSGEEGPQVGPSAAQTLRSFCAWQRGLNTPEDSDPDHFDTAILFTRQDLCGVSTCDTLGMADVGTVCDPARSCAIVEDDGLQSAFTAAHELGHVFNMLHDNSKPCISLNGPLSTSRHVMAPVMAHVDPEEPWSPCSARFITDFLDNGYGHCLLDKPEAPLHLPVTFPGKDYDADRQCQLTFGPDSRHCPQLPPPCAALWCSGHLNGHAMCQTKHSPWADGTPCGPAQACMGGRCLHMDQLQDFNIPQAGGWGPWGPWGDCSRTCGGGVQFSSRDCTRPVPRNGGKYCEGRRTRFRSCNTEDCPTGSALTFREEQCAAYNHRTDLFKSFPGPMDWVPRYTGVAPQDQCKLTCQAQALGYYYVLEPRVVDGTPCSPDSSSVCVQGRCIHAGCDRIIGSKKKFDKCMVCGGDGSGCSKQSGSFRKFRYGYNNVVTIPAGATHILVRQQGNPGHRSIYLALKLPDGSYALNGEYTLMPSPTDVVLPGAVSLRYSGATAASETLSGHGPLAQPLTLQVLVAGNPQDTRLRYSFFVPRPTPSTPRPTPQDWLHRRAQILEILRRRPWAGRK
Method in brief: (§1)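 Enzyme inhibition IC50s derived from at least six measurements, standard errors normally <5% within an assay; a standard compound run to keep assay-to-assay variability within twofold.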

[2] = molecular target: Matrix metalloproteinase-14 (Homo sapiens, UniProt P50281); test: Inhibition of recombinant human MMP-14 assessed as substrate cleavage after 20 hrs by fluorescence assay; method in brief: as §1
Interstitial collagenase = molecular target: T2, Interstitial collagenase (Homo sapiens, UniProt P03956); test: Inhibition of recombinant human MMP-1 assessed as substrate cleavage after 20 hrs by fluorescence assay; method in brief: as §1
T2 sequence (P03956 whole entry): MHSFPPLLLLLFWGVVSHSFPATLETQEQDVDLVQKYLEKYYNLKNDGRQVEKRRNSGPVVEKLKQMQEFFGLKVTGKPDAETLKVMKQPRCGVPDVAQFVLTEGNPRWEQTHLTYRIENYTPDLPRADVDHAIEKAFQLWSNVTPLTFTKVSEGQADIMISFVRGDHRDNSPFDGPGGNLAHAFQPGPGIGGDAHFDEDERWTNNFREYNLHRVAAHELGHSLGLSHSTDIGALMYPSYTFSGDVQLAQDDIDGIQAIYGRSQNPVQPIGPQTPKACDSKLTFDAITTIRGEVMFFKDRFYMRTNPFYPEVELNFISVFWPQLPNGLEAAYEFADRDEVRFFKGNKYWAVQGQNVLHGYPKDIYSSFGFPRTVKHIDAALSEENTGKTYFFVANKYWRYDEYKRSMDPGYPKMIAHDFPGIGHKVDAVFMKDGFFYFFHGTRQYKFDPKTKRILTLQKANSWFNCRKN

Cytochrome P450 3A4 = Cytochrome P450 3A4 (Homo sapiens, UniProt P08684); test: Inhibition of CYP3A4; format: ADME
Cytochrome P450 3A4, sequence (P08684 whole entry, canonical isoform): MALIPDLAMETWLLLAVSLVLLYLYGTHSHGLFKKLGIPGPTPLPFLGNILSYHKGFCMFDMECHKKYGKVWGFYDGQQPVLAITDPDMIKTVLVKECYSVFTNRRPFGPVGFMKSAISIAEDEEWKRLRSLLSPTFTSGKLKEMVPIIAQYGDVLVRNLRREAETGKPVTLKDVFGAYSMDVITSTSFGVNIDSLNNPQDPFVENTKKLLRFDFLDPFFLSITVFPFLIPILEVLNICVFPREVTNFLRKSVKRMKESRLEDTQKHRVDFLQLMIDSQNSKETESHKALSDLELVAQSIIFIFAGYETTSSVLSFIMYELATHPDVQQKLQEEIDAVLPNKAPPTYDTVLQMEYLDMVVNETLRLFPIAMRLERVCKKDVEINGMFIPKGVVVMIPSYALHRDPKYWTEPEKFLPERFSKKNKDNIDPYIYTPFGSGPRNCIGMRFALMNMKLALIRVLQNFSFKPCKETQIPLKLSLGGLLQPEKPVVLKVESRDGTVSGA
Method in brief: (§2)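 Inhibition of cytochrome P450 isoforms 1A2, 2C9, 2C19, 2D6 and 3A4, reported as pIC50.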

[3] = molecular target: 72 kDa type IV collagenase (Homo sapiens, UniProt P08253); test: Inhibition of recombinant human MMP-2 assessed as substrate cleavage after 20 hrs by fluorescence assay; method in brief: as §1
72 kDa type IV collagenase, sequence (P08253 whole entry): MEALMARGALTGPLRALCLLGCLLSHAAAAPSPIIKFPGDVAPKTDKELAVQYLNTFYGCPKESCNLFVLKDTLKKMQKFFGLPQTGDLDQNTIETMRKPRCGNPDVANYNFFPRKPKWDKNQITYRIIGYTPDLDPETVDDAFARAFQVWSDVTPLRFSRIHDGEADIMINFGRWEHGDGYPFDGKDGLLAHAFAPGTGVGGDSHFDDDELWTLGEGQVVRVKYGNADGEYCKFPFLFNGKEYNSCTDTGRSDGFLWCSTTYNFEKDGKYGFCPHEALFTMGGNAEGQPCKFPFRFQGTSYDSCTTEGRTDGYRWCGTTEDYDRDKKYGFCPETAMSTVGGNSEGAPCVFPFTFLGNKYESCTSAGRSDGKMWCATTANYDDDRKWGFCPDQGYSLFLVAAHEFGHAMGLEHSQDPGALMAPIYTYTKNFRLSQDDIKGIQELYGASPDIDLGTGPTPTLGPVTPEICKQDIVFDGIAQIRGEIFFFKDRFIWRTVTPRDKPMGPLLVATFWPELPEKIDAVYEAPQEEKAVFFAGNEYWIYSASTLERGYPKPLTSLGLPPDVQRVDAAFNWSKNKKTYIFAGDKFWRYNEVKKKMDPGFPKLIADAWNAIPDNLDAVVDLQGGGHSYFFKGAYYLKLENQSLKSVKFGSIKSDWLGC

[4] = Clearance in rat at 2 mg/kg, iv; format: ADME, organism-based; set-up: dose 2 mg/kg, route intravenous; conditions: in vivo
Method in brief: (§3)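 Rat iv PK: 2 mg/kg iv, n = 2 animals; clearance, half-life and Vdss determined.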

[5] = Half life in rat at 2 mg/kg, iv; format: ADME, organism-based; set-up: dose 2 mg/kg, route intravenous; conditions: in vivo; method in brief: as §3
[6] = Free drug level in human; format: ADME, organism-based; conditions: in vivo
[7] = Free drug level in rat; format: ADME, organism-based; conditions: in vivo
[8] = Free drug level in dog; format: ADME, organism-based, Canis lupus familiaris; conditions: in vivo
[9] = Intrinsic clearance in human hepatocytes measured per million cells; format: ADME, cell-based, Liver, Hepatocyte
Method in brief: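 Human hepatocyte metabolism; intrinsic clearance expressed as μL/min/10⁶ cells, reported as mean of six separate experiments.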

[10] = Apparent permeability across apical to basolateral side in human Caco2 cells at 10 uM; format: ADME, cell-based; conditions: Caco-2
[11] = Half life in mouse; format: ADME, organism-based; conditions: in vivo
[12] = Volume of distribution at steady state in mouse; format: ADME, organism-based; conditions: in vivo, read-out: Vdss
[13] = Clearance in rat at 2 mg/kg, iv and 3 to 10 mg/kg, po; format: ADME, organism-based; conditions: in vivo
[14] = Clearance in dog at 1 mg/kg, iv and 1 mg/kg, po; format: ADME, organism-based, Canis lupus familiaris; conditions: in vivo
[15] = Half life in dog at 1 mg/kg, iv and 1 mg/kg, po; format: ADME, organism-based, Canis lupus familiaris; conditions: in vivo
[16] = Volume of distribution at steady state in dog at 1 mg/kg, iv and 1 mg/kg, po; format: ADME, organism-based, Canis lupus familiaris; conditions: in vivo, read-out: Vdss
[17] = Inhibition of aggrecanase activity in IL-1-stimulated human osteoarthritis cartilage explant assessed as inhibition of aggrecan degradation measuring ARGSVIL neo-peptide release
[18] = Absolute bioavailability in mouse; format: ADME, organism-based; conditions: in vivo
[19] = Absolute bioavailability in rat; format: ADME, organism-based; conditions: in vivo
Cytochrome P450 1A2 = molecular target: T3, Cytochrome P450 1A2 (Homo sapiens, UniProt P05177); test: Inhibition of CYP1A2; format: ADME; method in brief: as §2
T3 sequence (P05177 whole entry): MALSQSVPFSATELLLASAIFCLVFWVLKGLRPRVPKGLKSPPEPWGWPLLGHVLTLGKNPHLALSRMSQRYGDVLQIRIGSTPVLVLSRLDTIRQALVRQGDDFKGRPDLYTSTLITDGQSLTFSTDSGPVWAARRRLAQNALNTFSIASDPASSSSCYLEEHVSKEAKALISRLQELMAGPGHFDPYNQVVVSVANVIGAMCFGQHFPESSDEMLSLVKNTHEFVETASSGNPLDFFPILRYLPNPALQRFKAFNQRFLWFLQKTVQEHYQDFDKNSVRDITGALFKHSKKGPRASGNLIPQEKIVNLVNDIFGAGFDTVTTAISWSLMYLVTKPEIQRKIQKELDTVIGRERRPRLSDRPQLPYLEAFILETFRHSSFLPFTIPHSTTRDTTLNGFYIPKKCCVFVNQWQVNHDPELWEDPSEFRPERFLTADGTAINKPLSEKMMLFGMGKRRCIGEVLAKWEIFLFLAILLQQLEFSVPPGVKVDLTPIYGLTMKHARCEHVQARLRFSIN

Cytochrome P450 2C9 = Cytochrome P450 2C9 (Homo sapiens, UniProt P11712); test: Inhibition of CYP2C9; format: ADME; method in brief: as §2
Cytochrome P450 2C9, sequence (P11712 whole entry): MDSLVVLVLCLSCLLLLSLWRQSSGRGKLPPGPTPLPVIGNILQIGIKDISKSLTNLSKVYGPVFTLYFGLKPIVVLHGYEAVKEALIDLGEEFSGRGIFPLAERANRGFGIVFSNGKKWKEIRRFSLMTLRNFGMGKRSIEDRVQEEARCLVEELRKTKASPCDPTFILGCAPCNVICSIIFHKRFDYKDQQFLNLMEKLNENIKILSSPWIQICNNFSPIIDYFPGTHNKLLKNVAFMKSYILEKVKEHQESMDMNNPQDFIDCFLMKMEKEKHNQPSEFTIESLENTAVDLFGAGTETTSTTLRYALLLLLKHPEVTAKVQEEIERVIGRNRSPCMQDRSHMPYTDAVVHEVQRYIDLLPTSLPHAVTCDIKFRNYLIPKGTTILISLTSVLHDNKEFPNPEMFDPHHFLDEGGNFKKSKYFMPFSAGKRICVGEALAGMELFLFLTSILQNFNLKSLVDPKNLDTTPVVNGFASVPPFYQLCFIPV

IC50 [1]: 0.026 µM | IC50 [2]: > 23 µM | IC50 (Interstitial collagenase): > 10 µM | inhibition (INH) (Cytochrome P450 3A4): Not Active | IC50 [3]: > 23 µM | clearance [4]: 1.44 L/h/kg | half-life [5]: 8.9 h | fraction unbound [6]: > 0.5 | fraction unbound [7]: > 0.5 | fraction unbound [8]: > 0.5 | hepatocyte CLint [9]: < 2 µL/min/1e6 cells | Papp A→B at 10 µM [10]: 83 nm/s | half-life [11]: 2.6 h | Vd [12]: 2.5 L/kg | clearance [13]: 1.44 L/h/kg | clearance [14]: 0.78 L/h/kg | half-life [15]: 19.1 h | Vd [16]: 10.9 L/kg | IC50 [17]: 0.12 µM | bioavailability [18]: 54% | bioavailability [19]: 45% | inhibition (INH) (Cytochrome P450 1A2): Not Active | inhibition (INH) (Cytochrome P450 2C9): Not Active
SMILES: Cc1noc(C)c1CCC1CCN(S(=O)(=O)CC2(N(O)C=O)CCOCC2)CC1
